Source: the EternaBench riboswitch data

Test system: MS2 coat protein
Assay: apparent Kd, MS2 coat protein; higher = weaker binding; RNA-MaP array; FMN 200 µM where present
Procedure, shortened: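 The apparent Kd is the median of filtered binding-curve fits, one per cluster, to green signal normalised to red-channel RNA signal and control-cluster median Fmax. The clusters were on Illumina sequencing chips, and stalled E. coli RNA polymerase had transcribed the designs on them. Titration used SNAP-549-labelled MS2 coat protein from 0.7 or 1.5 nM, doubling to 3 µM, without and then with constant ligand, in 100 mM Tris-HCl pH 7.5, 80 mM KCl, 4 mM MgCl2, BSA, DTT, yeast tRNA and Tween-20.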

[1] = designed as: OFF switch for flavin mononucleotide, no ligand
[2] = ligand present: flavin mononucleotide, designed as: OFF switch for flavin mononucleotide
[3] = designed as: ON switch for flavin mononucleotide, no ligand
[4] = ligand present: flavin mononucleotide, designed as: ON switch for flavin mononucleotide

Row | Sequence | apparent Kd [1] [nM] | apparent Kd [2] [nM] | apparent Kd [3] [nM] | apparent Kd [4] [nM]
1 | AUUAUUAUAAAUUUGGCAAGUAUCAGAAGGCGUUACAUGAGGAUCACCCAUGUUUUGUAUAGUAACGAGGAUAUGAUAUGGAAA | 15.2 | 13.5 | – | –
2 | ACAUGAGGAUCACCCAUGUUUUUCGGGUACUCUUUUUACAGCAAGGAUAUGCAUGUUUUUUUUACGCAGAAGGUGCUUUACGUC | 102 | 165 | – | –
3 | AUUGUGUUAGGAUAUGCUUAUGGUGGGUAGUCCAGUAUGAAGUAGAAGGGACAUGAGGAUCACCCAUGUGCUCA | 60.1 | 56.2 | – | –
4 | UCCUGGCGAGGAUAUACAAAGUUUUUCACGUUUUGUUUCGAACAUGAGGAUCACCCAUGUAGAAGGUGCUACUG | 62.6 | 52.8 | – | –
5 | GGACAUUUACAGAAGGGCAAGUUAGAUAGUGAAUAUUUAGUUCUGACUUGCAGGAUAUGUUGAACAUGAGGAUCACCCAUGUCC | – | – | 14.4 | 10.6
6 | GGGUACAGUGAGAAGGUCUGCGGAUUCCUUAACAUGAGGAUCACCCAUGUAGAAGGAUAUCACAGGUAAAGGUCGUCUAACGAU | 5.49 | 6.82 | – | –
7 | CGCUAAGAUGGGUUUAAUGGAGCAUAGGAUAUGCUUGUACAUGAGGAUCACCCAUGUAAUAUUGUGCAGAAGGGUGCAUUUGCG | – | – | 126 | 75.1
8 | UCGCCAGGUACAGGAUAUGUGGAUCAGUUAAGUAACUUACUGAACAUGAGGAUCACCCAUGUAUCACAGAAGGGUGCCUCAAAA | – | – | 164 | 11.1
9 | ACAUGAGGAUCACCCAUGUAUUACAUGGUUAUGUUUAUUAACAGAAGGCGAAAUUACCACUUGAUCGAGGAUAUGUAUUCAAUU | 73 | 59.7 | – | –
10 | CAGCGAUAGCUAAAGUAUCUAUCAGAGGAUAUUCAUGAAACAUGAGGAUCACCCAUGUGAAACUGGGAGAAGGCUGAUAGAUAG | – | – | – | 5.92
11 | UCGUGUUAUACAGGAUAUGUUUAGGUUUAUUCAUUCAGUUAUUAAUUUAUGACAGAAGGGUAUACAUGAGGAUCACCCAUGUCA | 761 | 306 | – | –
12 | GUCUUGUUAGGAUAUCUUACUUUUGCAUCAUAGUAACCAUUGGAGAAGGGACAUGAGGAUCACCCAUGUUUGGU | 34.6 | 30 | – | –
13 | AAUCCACAUGAGGAUCACCCAUGUCAGGAUAUCGCGCGCGCGGUUUCGGUCGCGCGCGCGAGAAGGGACGGCUG | 28.8 | 51.7 | – | –
14 | UAUUAGUAAGGAUAUCUCGUCAUGGAGGAAACUCCAUGACGAGAGAAGGUACAUGAGGAUCACCCAUGUCUAUU | 16.1 | 18.3 | – | –
15 | AAGUAGGGAGGAUAUACAUAGAUACAGAUUCGUGUAGAACUACAUGAGGAUCACCCAUGUAGAAGGCCCUAAUA | 18.1 | 41.6 | – | –
16 | CUCGAGUGAGGAUAUUGAAUCGGCGGCUGACCGCACGAGCUCGAGAAGGCACAUGAGGAUCACCCAUGUGGGUC | 15.2 | 27.3 | – | –
17 | UGUCUAUUUGAAGGAUAUCUAAGCAUAAACCAGAGAGAAGGUCAAUUAUACAUGAGGAUCACCCAUGUUGAGAUUAAUGGGUUU | 20.5 | 26.4 | – | –
18 | AACGGGUGGGUAGGAUAUGGCUAUGUCUCAUUGCUAGAAGGACCAGCUGCUACAUGAGGAUCACCCAUGUCGUAGUGCAUCCAG | – | – | 88.2 | 13
19 | GUCGGAUGUAUAGGAUAUCGACUGGAAUACAGUCGAGAAGGAUACAUGAGGAUCACCCAUGUAAUAAUAAUAAUAAUAACCGAC | 12.5 | 24 | – | –
20 | AAUUUCAGAUGAGGAUAUUGACAUGAGGAUCACCCAUGUAUUUGGGAAUGUUUACUGAAUUCUUACAAGAAGGUAUACGAACUU | 237 | 164 | – | –
21 | GCCAGGUGGGUAGGAUAUGGCUAUGUCUCAUUGCUAGAAGGACCAACUGCUACAUGAGGAUCACCCAUGUCGUAGUGCACCCGG | – | – | 78.9 | 25.4

Row | Sequence | apparent Kd [1] [nM] | apparent Kd [2] [nM] | apparent Kd [3] [nM] | apparent Kd [4] [nM]
22 | ACAAAAGUUGAUCCUCGCUACAUGAGGAUCACCCAUGUAAUGGAGGAUAUGCAGCAACAAAACUCGCAGAAGGCCAUUUGCUGG | 52.5 | 30.5 | – | –
23 | GUCGGAAACGACAAAAGUAUGGAUCCAGAAGGCAUGAAACAUGAGGAUCACCCAUGUCAAAGACAUGAGGAUAUGGAUCCAUAC | – | – | 4.06 | 3.19
24 | AAAAGCUAAGGAUAUACAUGAGGAUCACCCAUGUACACCGGUACGGGUGCGAACUCCUGUAGAAGGUGGGAUAA | 148 | 159 | – | –
25 | GGGUACAUCGGAGGAUAUCAUGUAAAUACAUGAGGAUCACCCAUGUCGAUGCAGACAUCGGAGAUUGAGAAGGCCGAUGUACCG | – | – | 974 | 78.4
26 | GCCAUCACAUGAGGAUAUGCUCCCGUUUCGGGAGCAGAAGGCAUGUCAUAAGACAUGAGGAUCACCCAUGUAUUUAAGAUGGCA | – | – | 227 | 9.52
27 | CAACAGUCAGGAUAUGCAAAAAAAACGCAACGCAAAAAAAAGCAGAAGGGACAUGAGGAUCACCCAUGUUGUCG | 30.2 | 26.3 | – | –
28 | UUAUAUAGUGUGAGGAUAUGCUGGUCCUUGGAUCAGCAGAAGGCACAUGAGGAUCACCCAUGUAGUUUAUUUUU | 25.4 | 144 | – | –
29 | GUAUAUAUUACAUGAGGAUCACCCAUGUCAGAACGGGUAAUCAGAAGGUAGUAUUAGAGAAAGAUUAAGGAUAUGAUUAUAUAC | – | – | 231 | 81.1
30 | AAUUACAGAUGAGGAUAUUGACAUGAGGAUCACCCAUGUAUUUGGGAAUGUUUACUGAAUUCUUACGAGAAGGUAUACGUACUU | 122 | 94.3 | – | –
31 | UGUUGUAUUACAGGAUAUCUGUUAUUUUUAUUUAGAGAAGGGUAUUCACAUGAGGAUCACCCAUGUAUAUACGAGGAAGUUGUG | – | – | 57.3 | 61.4
32 | UGGGUCACAGGAUAUACAUGAGGAUCACCCAUGUCGUAUUUCGUGGCGGAGAGCUCGAGUAGAAGGGUGCAUCC | 119 | 87.4 | – | –
33 | AAAACAUGAGGAUCACCCAUGUUUAGAUCGGUCAAUAGAAGUGAGGAUAUACGAAGUUAAGGCUGGUAGAAGGCACUGGGUACA | – | – | 32.4 | 32.2
34 | UGAUGUCGCGAGGAUAUCCAAGAGGACUUUCUGGGAGAAGGUGCGACAUGAGGAUCACCCAUGUCAUAAGGAGU | 109 | 287 | – | –
35 | ACAUGAGGAUCACCCAUGUAUUUAUUUGAAUCUUAAGUUACGUAGGAUAUCGUGUAUACUAUCAUCGAGAAGGACGAUGUGAUA | – | – | 15.4 | 13.6
36 | AAAACAUGAGGAUCACCCAUGUAAAGAACGGUUAAUAAAUGUGAGGAUAUACUAAAAUUUUCGUAGUAGAAGGCACUGGGUACA | – | – | 22.2 | 24.8
37 | CCCGUCAUCGAGAAGGCCUCAACAUGAGGAUCACCCAUGUUGUAAUAUGGGAGGAUAUCGAUGAUACAGCUACGUUUCGUAGGG | – | – | 17.3 | 6.33
38 | GGUGCGUAUGUGAGGAUAUGCUGGUCCUUGGAUCGGCAGAAGGCACAUGAGGAUCACCCAUGUGGUGUCGUACA | 411 | 34.7 | – | –
39 | AAUAGUAUUGUAGGAUAUGUUAUUUUCUAACAUGAGGAUCACCCAUGUAAUAUAGGGUUGUUUCUACAGAAGGACAAUUUAUUA | – | – | 509 | 387
40 | GAAGCUAUCGGAGGAUAUUCAUAGCCGAAAGGCACAUGAGGAUCACCCAUGUGCGGAAACGCUUGGGAGAAGGCCGAUAGCUUC | – | – | 25.4 | 14.7
41 | GGAUCCAACACAGGAUAUGCUGGACUUUGUCCAGCAGAAGGGUGAAGGACAUGAGGAUCACCCAUGUGGAUCCAUAUAUUUAAU | – | – | 324 | 27.8
42 | UGCAUGUAAGGAUAUGCAUCCGCCGGCGAACCGGCGCCACAGCAGAAGGUACAUGAGGAUCACCCAUGUGUCCC | 18.8 | 51.6 | – | –
